Active and inactive are the calls of the source. No cut-off for these calls is given here.
Experiments:
[1] = target: T1, Adenosine receptor A2a (Homo sapiens, UniProt P29274); experiment: Displacement of [3H]ZM 241385 from human adenosine A2a receptor expressed in HEK293 cells at 1 uM; format: cell-based
How it was run: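 Single-point screen at 1 µM for % displacement of specific [³H]ZM 241385 binding at human A2A receptors in HEK 293 cells, n = 2.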

[2] = target: T2, Adenosine receptor A1 (Homo sapiens) (UniProt P30542); experiment: Displacement of [3H]DPCPX from human adenosine A1 receptor expressed in CHO cells at 1 uM; format: cell-based
T2 sequence (whole entry): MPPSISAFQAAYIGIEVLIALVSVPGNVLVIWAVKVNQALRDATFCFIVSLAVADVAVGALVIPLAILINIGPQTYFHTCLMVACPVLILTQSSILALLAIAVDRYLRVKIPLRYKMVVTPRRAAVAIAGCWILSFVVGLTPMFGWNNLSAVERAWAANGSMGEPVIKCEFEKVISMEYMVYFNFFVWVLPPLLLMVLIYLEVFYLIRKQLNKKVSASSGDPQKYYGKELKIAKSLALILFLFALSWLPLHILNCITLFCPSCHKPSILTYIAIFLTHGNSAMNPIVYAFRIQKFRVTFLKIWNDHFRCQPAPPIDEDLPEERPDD
How it was run: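 Inhibition of specific [³H]DPCPX binding to human A1 receptors in CHO cells by test compound at 1 µM, reported as % displacement, n = 2.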

[3] = target: T3, Adenosine receptor A3 (Homo sapiens, UniProt P0DMS8); experiment: Displacement of [125I]AB-MECA from human adenosine A3 receptor expressed in HEK293 cells; format: cell-based
T3 sequence (P0DMS8 whole entry): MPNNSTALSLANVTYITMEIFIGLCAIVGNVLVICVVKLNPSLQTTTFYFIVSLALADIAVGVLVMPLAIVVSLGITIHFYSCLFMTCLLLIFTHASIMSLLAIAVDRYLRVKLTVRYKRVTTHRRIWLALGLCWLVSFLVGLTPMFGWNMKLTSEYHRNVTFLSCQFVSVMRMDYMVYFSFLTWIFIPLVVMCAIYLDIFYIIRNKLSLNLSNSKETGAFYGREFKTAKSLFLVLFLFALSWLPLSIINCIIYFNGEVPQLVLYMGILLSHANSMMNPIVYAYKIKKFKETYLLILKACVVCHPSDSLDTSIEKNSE

[4] = target: T4, Adenosine receptor A1 (Homo sapiens, UniProt P30542); experiment: Displacement of [3H]DPCPX from human adenosine A1 receptor expressed in CHO cells; format: cell-based
T4 sequence (P30542 whole entry): T2 sequence (whole entry)
How it was run: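 Competition binding against [³H]DPCPX (K_D 1.6 nM) at human A1 receptors expressed in CHO cells. Ki was derived by nonlinear regression, mean ± SEM, n = 3.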

[5] = target: T1, Adenosine receptor A2a; experiment: Displacement of [3H]ZM 241385 from human adenosine A2a receptor expressed in HEK293 cells; format: cell-based
How it was run: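 Radioligand competition using [³H]ZM 241385 (K_D 1.0 nM) at human A2A receptors expressed in HEK 293 cells. Ki was obtained by nonlinear regression, ± SEM, n = 3.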

[6] = target: T2, Adenosine receptor A1 (Homo sapiens); experiment: Activity against human adenosine A1 receptor in CHO cells by increase of forskolin-induced cAMP production at 100 nM; format: functional, cell-based; details: filed as antagonist
How it was run: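 Human A1-expressing CHO monolayers were preincubated 30 min at 37 °C with adenosine deaminase (0.8 IU/mL), rolipram and cilostamide (50 µM each) in HEPES/DMEM pH 7.4. Test compound at 100 nM was added for 10 min, then forskolin 10 µM for 15 min, and the reaction was stopped with ice-cold 0.1 M HCl. cAMP was measured by [³H]cAMP competition for PKA. Forskolin alone was set at 100% and CPA 1 µM at 0%. At least three experiments in duplicate.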

[7] = target: Adenosine receptors; A1 & A2a (Homo sapiens) (UniProt P30542+P29274); experiment: Selectivity for human adenosine A1 receptor over adenosine A2a receptor; format: protein assay
How it was run: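 Ki values from radioligand displacement binding at each receptor. Human A1 expressed in CHO cells with [3H]DPCPX (KD 1.6 nM); human A2A expressed in HEK 293 cells with [3H]ZM 241385 (KD 1.0 nM). Ki from nonlinear regression, mean ± SEM (n = 3); selectivity compares the A1 and A2A Ki values.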

[8] = target: T2, Adenosine receptor A1 (Homo sapiens); experiment: (§1) Activity against human adenosine A1 receptor in CHO cells assessed by the antagonizing effect of 100 nM CPA on forskolin-induced cAMP production; format: functional, cell-based
How it was run: (§2)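 Whole-cell cAMP assay in CHO cells expressing human A1 receptor, 2 × 10⁵ cells/well grown overnight as a monolayer. Cells were pretreated 30 min at 37 °C with adenosine deaminase 0.8 IU/mL, rolipram 50 µM and cilostamide 50 µM in HEPES/DMEM pH 7.4. Compound was then given against 100 nM CPA, followed by forskolin 10 µM for 15 min. cAMP was measured by [³H]cAMP/PKA competition. A full concentration-response curve gave K_B.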

[9] = target: T4, Adenosine receptor A1; experiment: as §1; format: functional, cell-based; how it was run: as §2

T1 sequence (P29274 whole entry): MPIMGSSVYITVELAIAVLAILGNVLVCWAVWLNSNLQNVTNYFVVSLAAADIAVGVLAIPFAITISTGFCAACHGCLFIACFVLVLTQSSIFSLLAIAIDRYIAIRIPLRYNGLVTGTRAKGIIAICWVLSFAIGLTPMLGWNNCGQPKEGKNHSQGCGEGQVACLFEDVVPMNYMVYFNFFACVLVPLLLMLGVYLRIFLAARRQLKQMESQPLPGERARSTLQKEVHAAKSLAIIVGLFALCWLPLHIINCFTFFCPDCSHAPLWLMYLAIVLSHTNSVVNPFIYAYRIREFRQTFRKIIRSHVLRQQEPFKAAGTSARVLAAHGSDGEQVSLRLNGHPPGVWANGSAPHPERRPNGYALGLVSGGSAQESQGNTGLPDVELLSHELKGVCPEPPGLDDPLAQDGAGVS
Chain of Adenosine receptors; A1 & A2a (Homo sapiens) (P29274 whole entry, looked up, one chain of several): as the sequence (P29274 whole entry) above

Question: How did the Activity [1] turn out when `Cc1ccc(-c2[nH]c(-c3ccccc3)nc3nc(C4CCCCC4)nc2-3)cc1` was run?
Answer: The Activity was 9%.

Question: How did the Activity [1] turn out when `COc1ccc(-c2nc(-c3ccc(OC)cc3)c3[nH]cnc3n2)cc1` was run?
Answer: Its Activity is 37%.

Question: And the Activity [2]?
Answer: Its Activity is 40%.

Question: And the Ki [3]?
Answer: Its Ki is 165 nM.

Question: `COc1ccc(-c2nc(-c3ccccc3)c3[nH]cnc3n2)cc1` was tested. Which Activity [1] did it give?
Answer: Its Activity is 47%.

Question: What about the Ki [4] of the same compound?
Answer: The Ki was 32 nM.

Question: What about the Ki [3] of the same compound?
Answer: Its Ki is 4 nM.

Question: Which Activity [1] does the source give for `Clc1ccc(-c2[nH]c(-c3ccccc3)nc3nc(C4CCCCC4)nc2-3)cc1Cl` here?
Answer: The Activity was 20.3%.

Question: And the Ki [4]?
Answer: The Ki was 37 nM.

Question: Which Activity [1] does the source give for `Clc1ccc(-c2[nH]c(-c3ccccc3)nc3nc(C4CCCCC4)nc2-3)cc1` here?
Answer: Its Activity is 24%.

Question: `Clc1ccc(-c2nc(-c3ccc(Cl)cc3)c3[nH]cnc3n2)cc1` was tested. Which Activity [1] did it give?
Answer: Its Activity is 11%.

Question: And the Activity [2]?
Answer: The Activity was 21%.

Question: What about the Ki [3] of the same compound?
Answer: Its Ki is 68 nM.

Question: How did the Activity [1] turn out when `Cc1ccc(-c2nc(-c3ccc(C)cc3)c3[nH]cnc3n2)cc1` was run?
Answer: The Activity was 4%.

Question: What about the Ki [4] of the same compound?
Answer: The Ki was 235 nM.

Question: And the Ki [3]?
Answer: The Ki was 9.3 nM.

Question: With `c1ccc(-c2nc(-c3ccccc3)c3[nH]c(-c4ccccc4)nc3n2)cc1` as the compound, how does the Ki [5] read?
Answer: The Ki was 66 nM.

Question: What about the Ki [4] of the same compound?
Answer: The Ki was 21 nM.

Question: And the Ki [3]?
Answer: Its Ki is 49 nM.

Question: Which results are given for `CCCc1nc2nc(-c3ccccc3)nc(-c3ccccc3)c2[nH]1`?
Answer: Ki [5]: 167 nM; Ki [4]: 4.4 nM; Ki [3]: 17 nM

Question: Which Ki [4] does the source give for `Clc1ccc(-c2nc(-c3ccccc3)nc3nc(C4CCCCC4)[nH]c23)cc1` here?
Answer: Its Ki is 25 nM.

Question: What about the Ki [3] of the same compound?
Answer: The Ki was 243 nM.

Question: `Cc1ccc(-c2nc(-c3ccccc3)nc3nc(C4CCCCC4)[nH]c23)cc1` was tested. Which Ki [4] did it give?
Answer: Its Ki is 36 nM.

Question: For `CC(C)c1nc2[nH]c(-c3ccccc3)nc(-c3ccccc3)c-2n1`, which Ki [5] is on record?
Answer: Its Ki is 148 nM.

Question: What about the Activity [6] of the same compound?
Answer: Its Activity is “Antagonist”.

Question: What about the Ki [4] of the same compound?
Answer: The Ki was 0.82 nM.

Question: What about the Ki [3] of the same compound?
Answer: Its Ki is 9.5 nM.

Question: For `Cn1c(C2CCCCC2)nc2c(-c3ccccc3)nc(-c3ccccc3)nc21`, which Activity [1] is on record?
Answer: Its Activity is 0%.

Question: What about the Activity [2] of the same compound?
Answer: Its Activity is 24%.

Question: How did the Ki [5] turn out when `c1ccc(-c2nc(-c3ccccc3)c3[nH]cnc3n2)cc1` was run?
Answer: The Ki was 53 nM.

Question: And the Ki [4]?
Answer: Its Ki is 4.1 nM.

Question: What about the Ki [3] of the same compound?
Answer: The Ki was 38 nM.

Question: Which results are given for `Cc1ccc(-c2nc(-c3ccccc3)c3[nH]cnc3n2)cc1`?
Answer: Ki [5]: 289 nM; Ki [4]: 4 nM; Ki [3]: 9.4 nM

Question: With `c1ccc(-c2nc(-c3ccccc3)c3nc(C4CCCC4)nc-3[nH]2)cc1` as the compound, how does the Ki [5] read?
Answer: The Ki was 55 nM.

Question: And the Ratio Ki [7]?
Answer: Its Ratio Ki is 190.

Question: And the Activity [8]?
Answer: Its Activity is “Active”.

Question: What about the Ki [4] of the same compound?
Answer: Its Ki is 0.29 nM.

Question: And the Ki [3]?
Answer: Its Ki is 35 nM.

Question: For `COc1ccc(-c2[nH]c(-c3ccccc3)nc3nc(C4CCCCC4)nc2-3)cc1`, which Activity [1] is on record?
Answer: The Activity was 27%.

Question: And the Ki [4]?
Answer: The Ki was 3.7 nM.

Question: And the Ki [3]?
Answer: Its Ki is 138 nM.

Question: How did the Ki [5] turn out when `Clc1ccc(-c2nc(-c3ccccc3)c3[nH]cnc3n2)cc1` was run?
Answer: The Ki was 315 nM.

Question: And the Ki [4]?
Answer: Its Ki is 27 nM.

Question: What about the Ki [3] of the same compound?
Answer: Its Ki is 94 nM.

Question: Which results are given for `c1ccc(-c2nc(-c3ccccc3)c3nc(C4CCCCC4)nc-3[nH]2)cc1`?
Answer: Ki [5]: 118 nM; IC50 [9]: 477 nM; Ki [4]: 0.73 nM; Ki [3]: 200 nM

From ChEMBL document CHEMBL1147670, “2,6-disubstituted and 2,6,8-trisubstituted purines as adenosine receptor antagonists” (J Med Chem, 2006)
